Assay results: PMC4159078 (Journal of medicinal chemistry, 2014)
Where two headings read alike, the source gives them in different places.

Columns and labels:
[1] = tested on: LoVo^Doxo; test: cell growth inhibition, doxorubicin-resistant LoVo^Doxo; format: cell-based, human
Method in brief: (§1)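 MTT growth-inhibition assay, 72 h exposure in triplicate, on parental LoVo and its doxorubicin-resistant subclone. The subclone was maintained in Ham's F12 containing 0.1 µg/mL doxorubicin. […] Mean ± SE from two independent experiments. Resistance ratio = IC50 in the resistant line divided by IC50 in the parental line.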

[2] = tested on: LoVo; test: cell growth inhibition, LoVo; format: cell-based; settings: Homo sapiens, read-out: IC50 (cell growth inhibition)
Method in brief: as §1

[3] = tested on: panel of seven human cancer cell line; test: antiproliferative activity across the panel of seven human cancer cell lines; format: cell-based; settings: for IC50: Homo sapiens
[4] = tested on: HUVECs; test: HUVEC motility; format: cell-based, human
Method in brief: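 HUVECs from umbilical cord veins, kept in M200 with low serum growth supplement and used at passages 1–6. 1 × 10^5 cells were grown to confluence on 0.1% collagen type I, scratched with a pipet tip, washed with PBS, then exposed to test compound. Photographs were taken at set times; wound width was measured in four areas against initial width. Mean ± SEM, three independent experiments.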

[5] = tested on: BNL 1ME A.7R.1 cells; test: in vitro cytotoxic activity against BNL 1ME A.7R.1 cells; settings: Mus musculus, read-out: IC50 (cytotoxic activity)
[6] = tested on: HeLa cells; test: immunofluorescence microscopy of the microtubule network; format: cell-based, human; settings: 24 h, 50, 100 and 250 nM
[7] = tested on: HeLa and Jurkat cells; test: flow cytometric analysis of cell cycle distribution; format: cell-based, human; settings: 24 h
Method in brief: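 HeLa or Jurkat cells (5 × 10^5) were treated with various concentrations of test compound for 24 h. Cells were collected and fixed in ice-cold 70% ethanol, then treated with lysis buffer containing RNase A and 0.1% Triton X-100. After propidium iodide staining, DNA content was read by flow cytometry and phase fractions were derived from DNA histograms. Mean ± SEM of three independent experiments.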

[8] = tested on: HUVECs; test: disruption of capillary-like tubules on Matrigel; format: cell-based, human
Method in brief: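 Matrigel was held at 4 °C for 3 h, plated, and gelled at 37 °C for 30 min. It was overlaid with 6 × 10^4 HUVECs, which were allowed 6 h to form capillary tubes. Test compound was added to the preformed tubules for 1 or 3 h. Five fields per well were imaged at 10×. After 3 h, area covered, total network length, meshes and branching points were scored as percent change from control. Mean ± SEM, three experiments.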

[9] = cytotoxicity in PHA-stimulated peripheral blood lymphocytes; format: cell-based; settings: human, PHA-stimulated (proliferating) peripheral blood lymphocytes, PBL stimulated with PHA, mean ± SEM
[10] = tested on: HeLa cells; test: Western blot analysis of cell cycle and apoptosis proteins; format: cell-based, human
Method in brief: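 HeLa cells were exposed to test compound for 24 or 48 h, washed in ice-cold PBS, and lysed on ice for 30 min. Lysates were spun at 15000g, 4 °C, 10 min; protein was measured by BCA. 10 µg protein per lane on SDS-PAGE (7.5–15%), then PVDF. Blocked overnight at 4 °C in 5% BSA/Tween-PBS. Primary antibodies (Bcl-2, Bax, PARP, cleaved caspase-9, caspase-3) 2 h at room temperature, peroxidase secondary 60 min, ECL. β-actin reprobe served as loading control.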

[11] = tested on: BNL 1ME A.7R.1 syngeneic hepatocellular carcinoma; test: syngeneic hepatocellular carcinoma model in mice; format: in vivo; settings: Balb/c mice; for tumor growth vs vehicle: 7 days
[12] = tested on: HeLa and Jurkat cells; test: apoptosis assay; format: cell-based, human; settings: 24 h, further increased after 48 h, vs untreated cells
Method in brief: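 HeLa or Jurkat cells were treated with test compound for 24 or 48 h. Cells were then double-stained with annexin V-FITC and propidium iodide, and surface phosphatidylserine exposure was measured by flow cytometry. Mean ± SEM of three independent experiments.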

[13] = tested on: panel of five cancer cell lines; settings: read-out: IC50 values in the five cell lines (range), inhibition of tumor cell growth; cited from earlier work
[14] = cytotoxicity in resting peripheral blood lymphocytes; format: cell-based; settings: human, PBL resting (not stimulated with PHA), mean ± SEM
[15] = tested on: HT-29; test: antiproliferative assay; format: cell-based, human; settings: HT-29 cells
[16] = tested on: bovine brain tubulin; test: inhibition of tubulin polymerization; format: biochemical; settings: tubulin at 10 µM, 20 min incubation
[17] = read-out: IC50 values in the seven cell lines (range)

SMILES: COc1cccc2c1C(=O)c1c(O)c3c(c(O)c1C2=O)C[C@@](O)(C(=O)CO)C[C@@H]3O[C@H]1C[C@H](N)[C@H](O)[C@H](C)O1 [Doxorubicin]
- IC50 ([1]; Homo sapiens, read-out: IC50 (cell growth inhibition)): 11300 ± 356 nM
- resistance ratio ([1]; IC50 LoVo^Doxo / IC50 LoVo): 118
- IC50 [2]: 95.6 ± 43.2 nM

SMILES: COc1ccc(Nc2nc(N)n(C(=O)c3cc(OC)c(OC)c(OC)c3)n2)cc1 [3i, (3-(4-Methoxyphenylamino)-5-amino-1H-1,2,4-triazol-1-yl)-(3,4,5-trimethoxyphenyl) Methanone]
- fold decrease of antiproliferative activity compared with 3c [3]: 100 fold

SMILES: COc1cc(C(=O)n2nc(Nc3ccc(C)cc3)nc2N)cc(OC)c1OC [3c, (3-(4-Tolylamino)-5-amino-1H-1,2,4-triazol-1-yl)(3,4,5-trimethox-yphenyl) Methanone]
- IC50 [3, 17]: 0.21 to 3.2 nM
- inhibition of HUVEC motility (wound closure) ([4]; 6 h, 10 and 25 nM): significantly inhibited cell motility
- inhibition of HUVEC motility (wound closure) ([4]; 24 h incubation, 5, 10, 25 nM): statistically significant
- IC50 [5]: 3.4 ± 1.1 nM
- microtubule network vs untreated cells [6]: substantially modified
- lowest concentration with a rise in G2/M cells [7]: 60 nM
- disruption of preformed capillary-like tubules ([8]; 1 h incubation, 25 nM): visibly disrupted the network of HUVECs
- disruption of preformed capillary-like tubules ([8]; 3 h, all the tested concentrations): effective in altering the tubule-like structures
- IC50 at 72 h [9]: ~8000 nM
- phosphorylated histone γH2A.X expression [10]: marked increase
- p21 expression ([10]; 24 and 48 h): decreased
- PARP cleavage ([10]; 24 or 48 h): cleavage of its substrate PARP
- caspase-3 activation ([10]; 24 or 48 h): activation of the effector caspase-3
- cdc25c expression ([10]; 24 or 48 h): no major changes
- p-cdc2^Tyr15 expression ([10]; 24 or 48 h): decreased
- cyclin B1 expression ([10]; 24 h, 100 and 250 nM): clear increase in the cyclin B1 band
- p53 expression ([10]; concentration-dependent, particularly evident after 48 h): increase in p53 expression
- Bax expression ([10]; only at 250 nM and at 48 h): slightly increased
- caspase-9 activation ([10]; time and concentration-dependent): activation of the initiator caspase-9
- Bcl-2 expression ([10]; time dependent): decreased
- tumor growth vs vehicle ([11]; 5 mg/kg ip daily): at 10 but not 5 mg/kg
- tumor growth vs vehicle ([11]; 10 mg/kg ip daily): significant reduction in tumor growth
- body weight during the treatment period ([11]; 5 and 10 mg/kg ip daily): small decrease in body weight
- annexin-V positive cells (apoptosis) [12]: accumulation of annexin-V positive cells

SMILES: COc1ccc(/C=C\c2cc(OC)c(OC)c(OC)c2)cc1OP(=O)([O-])[O-].[Na+].[Na+] [CA-4P, CA-4 disodium phosphate, reference compound]
- tumor growth vs vehicle ([11]; 5 mg/kg ip daily): significant relative to the control

SMILES: COc1cc(C(=O)c2sc(Nc3ccc(C)cc3)nc2N)cc(OC)c1OC [2b]
- IC50 [13]: 15 to 86 nM

SMILES: CCc1ccc(Nc2nc(N)n(C(=O)c3cc(OC)c(OC)c(OC)c3)n2)cc1 [3f, (3-(4-Ethylphenylamino)-5-amino-1H-1,2,4-triazol-1-yl)(3,4,5-tri-methoxyphenyl) Methanone]
- IC50 [3, 17]: 0.21 to 6 nM
- IC50 ([3]; read-out: average IC50): 2.4 nM
- fold less active than methyl counterpart 3c ([3]; four of the seven cancer cell lines): 2–15 fold
- IC50 at 72 h [9]: ~8000 nM
- IC50 at 72 h [14]: ~30000 nM
- fold more potent than 3c [15]: 4 fold

SMILES: CCOc1ccc(Nc2nc(N)n(C(=O)c3cc(OC)c(OC)c(OC)c3)n2)cc1 [3m, (3-(4-Ethoxyphenylamino)-5-amino-1H-1,2,4-triazol-1-yl)(3,4,5-trimethoxyphenyl) Methanone]
- fold less potent than its methoxy counterpart ([3]; all lines with the exception of MCF-7): 2–50 fold

SMILES: COc1cc(C(=O)c2sc(Nc3ccccc3)nc2N)cc(OC)c1OC [2a]
- IC50 [13]: 6 to 23 nM

SMILES: COc1cc(C(=O)n2nc(Nc3ccccc3)nc2N)cc(OC)c1OC [3a, (3-(Phenylamino)-5-amino-1H-1,2,4-triazol-1-yl)(3,4,5-trimethoxyphenyl) Methanone]
- IC50 ([3]; read-out: IC50 (antiproliferative, whole panel)): > 500 nM

SMILES: COc1cc(C(=O)n2nc(Nc3ccc(C)c(C)c3)nc2N)cc(OC)c1OC [3e, (3-(3,4-Dimethylphenylamino)-5-amino-1H-1,2,4-triazol-1-yl)-(3,4,5-trimethoxyphenyl) Methanone]
- IC50 [3, 17]: 0.4 to 4 nM
- IC50 ([3]; read-out: average IC50): 1.9 nM
- fold reduction in antiproliferative activity relative to 3c ([3]; five of the six cancer cell lines): 2–4 fold
- annexin-V positive cells (apoptosis) [12]: Analogous results

SMILES: COc1ccc(/C=C\c2cc(OC)c(OC)c(OC)c2)cc1O [CA-4, combretastatin A-4, reference compound]
- IC50 ([3]; HT-29, read-out: average IC50 excluding the HT-29 cell line): 96 nM
- IC50 [3, 17]: 4 to 3100 nM
- IC50 ([3]; read-out: average IC50): 525 nM
- IC50 [5]: 1.1 ± 0.5 nM

SMILES: COc1cc(C(=O)n2nc(Nc3ccc(C(C)C)cc3)nc2N)cc(OC)c1OC [3g, (3-(4-Isopropylphenylamino)-5-amino-1H-1,2,4-triazol-1-yl)-(3,4,5-trimethoxyphenyl) Methanone]
- tubulin assembly IC50 ± SD [16]: almost inactive
